Experiments:
Vero [1] = test: In vitro antiviral activity against parainfluenza type 3(para 3) virus was determined in african green monkey kidney (vero,V) expressed as virus rating; type: functional, Chlorocebus sabaeus
Summary of the method: (§1)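 Cell monolayers (18 h) infected with 320 TCID50 of virus. Compound was added within 15–30 min at half-log dilutions from 1000 to 1 μg/mL. After 72 h at 37 °C in 5% CO2, CPE was scored 0–4 by microscopy. VR = sum of (virus control − treated) scores, halved at partially toxic levels, divided by 10 × test cups per drug level.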

Vero [2] = test: In vitro antiviral activity against vaccinia(VV) virus was determined in african green monkey kidney (vero,V) expressed as virus rating; type: functional, Chlorocebus sabaeus; summary of the method: as §1
Vero [3] = test: In vitro antiviral activity against herpes simplex type 1 (HSV-1) virus was determined in african green monkey kidney (vero,V) expressed as virus rating; type: functional, Chlorocebus sabaeus; summary of the method: as §1
HEp-2 [4] = test: In vitro antiviral activity against herpes simplex type 1 (HSV-1) virus was determined in human laryngeal epithelioma (HEp-2,H)expressed as virus rating. Toxic level(320 ug/mL); type: functional; summary of the method: as §1
HEp-2 [5] = test: In vitro antiviral activity against parainfluenza type 3 (para 3) virus was determined in human laryngeal epithelioma (HEp-2,H)expressed as virus rating. Toxic level(320 ug/mL); type: functional; summary of the method: as §1
HEp-2 [6] = test: In vitro antiviral activity against vaccinia(VV) virus was determined in human laryngeal epithelioma (HEp-2,H)expressed as virus rating. Toxic level(320 ug/mL); type: functional; summary of the method: as §1
Vero [7] = test: In vitro antiviral activity against vaccinia(VV) virus was determined in african green monkey kidney (vero,V) expressed as virus rating. Toxic level(>1000 ug/mL); type: functional, Chlorocebus sabaeus; summary of the method: as §1
Vero [8] = test: In vitro antiviral activity against herpes simplex type 1 (HSV-1) virus was determined in african green monkey kidney (vero,V) expressed as virus rating. Toxic level(>1000 ug/mL); type: functional, Chlorocebus sabaeus; summary of the method: as §1
Vero [9] = test: In vitro antiviral activity against parainfluenza type 3(para 3) virus was determined in african green monkey kidney (vero,V) expressed as virus rating. Toxic level(>1000 ug/mL); type: functional, Chlorocebus sabaeus; summary of the method: as §1
Vero [10] = test: Percentage plaque reduction was determined against pichinde(PICH) virus in african green monkey kidney (vero,V).Toxic level(32 ug/mL); 61-90; type: functional, Chlorocebus sabaeus
Summary of the method: (§2)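 Infected Vero 24-well monolayers: virus adsorbed 1 h at 37 °C, then overlaid with agar holding dilutions of compound and incubated again at 37 °C with CO₂. Plaques were stained with crystal violet and counted. Inhibition was scored as % plaque reduction bands (10-30%, 31-60%, 61-90%), each tied to a drug concentration range.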

Vero [11] = test: Percentage plaque reduction was determined against rift valley fever(RVF) virus in african green monkey kidney (vero,V) at a conc of 25-100 ug/mL. Toxic level(32 ug/mL); 61-90; type: functional, Chlorocebus sabaeus
Vero [12] = test: Percentage plaque reduction was determined against venezuelan equine encephalitis (VEE) virus in african green monkey kidney (vero,V) at a conc of 100-250 ug/mL. Toxic level(32 ug/mL); type: functional, Chlorocebus sabaeus
Vero [13] = test: Percentage plaque reduction was determined against venezuelan equine encephalitis (VEE) virus in african green monkey kidney (vero,V) at a conc of 25-100 ug/mL. Toxic level(32 ug/mL); type: functional, Chlorocebus sabaeus
Vero [14] = test: Percentage plaque reduction was determined against Sandfly fever (SF) virus in african green monkey kidney (vero,V) at a conc of 250-500 ug/mL; 10-30; type: functional, Chlorocebus sabaeus
Vero [15] = test: In vitro antiviral activity against parainfluenza type 3(para 3) virus was determined in african green monkey kidney (vero,V) expressed as virus rating. Toxic level(32 ug/mL); type: functional, Chlorocebus sabaeus; summary of the method: as §1
Vero [16] = test: Percentage plaque reduction was determined against yellow fever(YF) virus in african green monkey kidney (vero,V).Toxic level(32 ug/mL); 61-90; type: functional, Chlorocebus sabaeus
Vero [17] = test: Percentage plaque reduction was determined against venezuelan equine encephalitis (VEE) virus in african green monkey kidney (vero,V) at a conc of 250-500 ug/mL. Toxic level(32 ug/mL); type: functional, Chlorocebus sabaeus
Vero [18] = test: Percentage plaque reduction was determined against venezuelan equine encephalitis (VEE) virus in african green monkey kidney (vero,V) at a conc of <25 ug/mL. Toxic level(32 ug/mL); type: functional, Chlorocebus sabaeus
Vero [19] = test: In vitro antiviral activity against herpes simplex type 1 (HSV-1) virus was determined in african green monkey kidney (vero,V) expressed as virus rating. Toxic level(32 ug/mL); type: functional, Chlorocebus sabaeus; summary of the method: as §1
Vero [20] = test: Percentage plaque reduction was determined against pichinde(PICH) virus in african green monkey kidney (vero,V).Toxic level(320 ug/mL); type: functional, Chlorocebus sabaeus; summary of the method: as §2
Vero [21] = test: Percentage plaque reduction was determined against pichinde(PICH) virus in african green monkey kidney (vero,V).; type: functional, Chlorocebus sabaeus; summary of the method: as §2
Vero [22] = test: In vitro antiviral activity against herpes simplex type 1 (HSV-1) virus was determined in african green monkey kidney (vero,V) expressed as virus rating. Toxic level(320 ug/mL); type: functional, Chlorocebus sabaeus; summary of the method: as §1
Vero [23] = test: In vitro antiviral activity against parainfluenza type 3(para 3) virus was determined in african green monkey kidney (vero,V) expressed as virus rating. Toxic level(320 ug/mL); type: functional, Chlorocebus sabaeus; summary of the method: as §1
Vero [24] = test: Percentage plaque reduction was determined against rift valley fever(RVF) virus in african green monkey kidney (vero,V) at a conc of <25 ug/mL. Toxic level(320 ug/mL); type: functional, Chlorocebus sabaeus
Vero [25] = test: Percentage plaque reduction was determined against venezuelan equine encephalitis (VEE) virus in african green monkey kidney (vero,V) at a conc of 250-500 ug/mL. Toxic level(320 ug/mL); type: functional, Chlorocebus sabaeus
Vero [26] = test: Percentage plaque reduction was determined against Sandfly fever (SF) virus in african green monkey kidney (vero,V) at a conc of 25-100 ug/mL. Toxic level(320 ug/mL); type: functional, Chlorocebus sabaeus

With `CSc1ncnc2c([C@@H]3O[C@H](CO)[C@@H](O)[C@H]3O)n[nH]c12` the Virus rating (Vero [1]) was 1.3, the Virus rating (Vero [2]) was 1.4 and the Virus rating (Vero [3]) was 0.8.

In the case of `NC(=O)c1ncnc2c1cnn2C1O[C@H](CO)[C@@H](O)[C@H]1O` (stereo partly specified), the Virus rating (HEp-2 [4]) is reported as 0, the Virus rating (HEp-2 [5]) is reported as 0 and the Virus rating (HEp-2 [6]) is reported as 0.2. For the same molecule, the Virus rating (Vero [7]) was 0, the Virus rating (Vero [8]) was 0 and the Virus rating (Vero [9]) was 0.

In the case of `O=C1N=CN=C2C1C=CN2C1O[C@H](CO)[C@@H](O)[C@H]1O` (stereo partly specified), the Plaque reduction (Vero [10]) is reported as 61%, the Plaque reduction (Vero [11]) is reported as 61% and the Plaque reduction (Vero [12]) is reported as 0%. For the same molecule, the Plaque reduction (Vero [13]) was 0%, the Plaque reduction (Vero [14]) was 10% and the Virus rating (Vero [15]) was 0. For the same molecule, the Plaque reduction (Vero [16]) was 61%, the Plaque reduction (Vero [17]) was 0% and the Plaque reduction (Vero [18]) was 0%. It also gave a Virus rating (Vero [19]) of 0.

Work on `OC[C@H]1OC(n2ccc3c(Cl)ncnc32)[C@H](O)[C@@H]1O` (stereo partly specified) yielded a Plaque reduction (Vero [20]) of over 90%, a Plaque reduction (Vero [21]) of over 90% and a Virus rating (Vero [22]) of 0.2. The Virus rating (Vero [23]) was 0.1, the Plaque reduction (Vero [24]) was over 90% and the Plaque reduction (Vero [25]) was 0%. It also gave a Plaque reduction (Vero [26]) of 90%.

— ChEMBL document CHEMBL1122187, “Synthesis and antiviral activity of certain carbamoylpyrrolopyrimidine and pyrazolopyrimidine nucleosides” (1982)
